Measured values published in ChEMBL document CHEMBL1148490, “Synthesis, characterization, and preliminary in vivo tests of new poly(ethylene glycol) conjugates of the antitumor agent 10-amino-7-ethylcamptothecin” (J Med Chem, 2004).
“And” between values parts separate entries of the source, which are not always exact repeats. Identical values can stand only once.

Columns and labels:
Rattus norvegicus [1] = test: Vdss at a dose of 4 mg/kg in Rat Plasma after iv administration; type: organism-based; set-up: dose 4 mg/kg
Procedure, shortened: (§1)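 Rats given a single iv dose via the right femoral vein after full recovery from anaesthesia, then a saline flush. Free drug dissolved in DMSO/10 mM H3PO4 (10/1); sodium salt in water. Blood (200 µL) drawn from a left femoral artery cannula at 2, 5, 10, 30 min and 1, 3, 5, 7 h. Plasma diluted in H3PO4 with camptothecin internal standard.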

Rattus norvegicus [2] = test: CLtot at a dose of 4 mg/kg in Rat Plasma after iv administration; type: organism-based; set-up: dose 4 mg/kg; procedure, shortened: as §1
Mus musculus [3] = test: Antitumor activity evaluated as tumor weight on day 21 of Meth A Fibrosarcoma in BALB/c mice at a dose of 100 mg/kg administered intravenously on day 5; type: functional; settings: route intravenous
Procedure, shortened: (§2)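 Meth A cells, 5 × 10^5/mouse, inoculated subcutaneously on day 0 into 7 week old male BALB/c mice, five per group. A single intravenous injection on day 5; saline for controls. Tumours weighed on day 21. Doses in mg/kg expressed as free drug. Inhibition rate derived from tumour weight relative to the saline control group.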

Mus musculus [4] = test: Antitumor activity evaluated as tumor weight on day 21 of Meth A Fibrosarcoma in BALB/c mice at a dose of 25 mg/kg administered intravenously on day 5; type: functional; settings: route intravenous; procedure, shortened: as §2
Mus musculus [5] = test: Antitumor activity evaluated as tumor weight on day 21 of Meth A Fibrosarcoma in BALB/c mice at a dose of 50 mg/kg administered intravenously on day 5; type: functional; settings: route intravenous; procedure, shortened: as §2
Mus musculus [6] = test: (§3) Inhibition rate of tumor growth at 25 mg/kg single iv administration against Meth A fibrosarcoma cells in BALB/c Mice; type: functional
Procedure, shortened: (§4)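 Male BALB/c mice, 7 weeks old (five per group), inoculated s.c. with Meth A cells at 5 × 10^5 cells/mouse on day 0. Single i.v. injection on day 5, doses expressed as free drug equivalent; control group given saline. Tumors weighed on day 21 (mean ± SD); inhibition rate derived from tumor weight relative to control.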

Mus musculus [7] = test: Evaluated for survival time of P388 Leukemia implanted female CDF1 Mice at a dose of 100 mg/kg; type: functional
Procedure, shortened: (§5)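 Female CDF1 mice inoculated intraperitoneally on day 0 with 1 × 10^6 P388 or P388/ADM (adriamycin-resistant, MDR-expressing) cells per mouse. Intravenous dosing on days 1, 5 and 9; doses listed are total mg/kg. Survival monitored for 40 days, reported as mean ± SD days. T/C% = (mean survival days of treated group / mean survival days of control group) × 100.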

Mus musculus [8] = test: Evaluated for survival time of P388 Leukemia implanted female CDF1 Mice at a dose of 50 mg/kg; type: functional; procedure, shortened: as §5
Mus musculus [9] = test: Evaluated for survival time of P388/ADM Leukemia implanted female CDF1 Mice at a dose of 50 mg/kg; type: functional; procedure, shortened: as §5
Mus musculus [10] = test: Inhibition rate of tumor growth at 100 mg/kg single iv administration against Meth A fibrosarcoma cells in BALB/c Mice; type: functional; procedure, shortened: as §4
Mus musculus [11] = test: Inhibition rate of tumor growth at 50 mg/kg single iv administration against Meth A fibrosarcoma cells in BALB/c Mice; type: functional; procedure, shortened: as §4
Mus musculus [12] = test: Ratio between mean survival days of treated group and control group at a dose of 100 mg/kg; type: functional; procedure, shortened: as §5
Mus musculus [13] = test: Ratio between mean survival days of treated group and control group at a dose of 25 mg/kg; type: functional; procedure, shortened: as §5
Mus musculus [14] = test: Ratio between mean survival days of treated group and control group at a dose of 50 mg/kg; type: functional; procedure, shortened: as §5
Mus musculus [15] = test: Evaluated for survival time of P388/ADM Leukemia implanted female CDF1 Mice at a dose of 100 mg/kg; type: functional; procedure, shortened: as §5
Mus musculus [16] = test: Evaluated for survival time of P388 Leukemia implanted female CDF1 Mice at a dose of 25 mg/kg; type: functional; procedure, shortened: as §5
Mus musculus [17] = species: Mus musculus; test: Ratio between mean survival days of treated group and control group; type: functional; procedure, shortened: as §5
Mus musculus [18] = test: Evaluated for survival time of P388/ADM Leukemia implanted female CDF1 Mice at a dose of 25 mg/kg
Rattus norvegicus [19] = species: Rattus norvegicus; test: (§6) Area under curve of the compound was determined; type: ADME, organism-based; settings: in vivo; procedure, shortened: as §1
[20] = Maximum plasma concentration at a dose of 4 mg/kg in Rat Plasma after iv administration; type: ADME, organism-based; set-up: dose 4 mg/kg, route intravenous; procedure, shortened: as §1
[21] = Mean residence time at a dose of 4 mg/kg in Rat Plasma after iv administration; type: ADME, organism-based; set-up: dose 4 mg/kg, route intravenous; procedure, shortened: as §1
[22] = Tmax at a dose of 4 mg/kg in Rat Plasma after iv administration; type: ADME, organism-based; set-up: dose 4 mg/kg, route intravenous; procedure, shortened: as §1
Mus musculus [23] = test: as §3; type: functional; procedure, shortened: as §2; remark: listed apart in the source
[24] = (§7) Half life at a dose of 4 mg/kg in Rat Plasma after iv administration; type: ADME, organism-based; set-up: dose 4 mg/kg, route intravenous; procedure, shortened: as §1
[25] = as §7; type: ADME, organism-based; set-up: dose 4 mg/kg, route intravenous; remark: listed apart in the source
Procedure, shortened: (§8)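 Rats given a single i.v. dose via right femoral vein after recovery from anesthesia, then saline flush. Blood drawn from left femoral artery cannula at 2, 5, 10, 30 min and 1, 3, 5, 7 h. Plasma diluted in 0.146 M H3PO4 with CPT internal standard, then on-line SPE and C18 HPLC with fluorescence detection (ex 390/em 513 nm). LOQ 2 ng/mL. Noncompartmental analysis; AUCinf by trapezoidal rule with extrapolation; n = 1–2 rats.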

[26] = as §6; type: ADME; procedure, shortened: as §8

## CCc1c2c(nc3ccc(N)cc13)-c1cc3c(c(=O)n1C2)COC(=O)[C@]3(O)CC [listing 1 of 2 here]
Rattus norvegicus [1]
  Vdss: 2.65 L/kg and 2.37 L/kg
Rattus norvegicus [2]
  CL (mL.min-1.kg-1): 40.3 and 34.5

## CCc1c2c(nc3ccc(OC(=O)N4CCC(N5CCCCC5)CC4)cc13)-c1cc3c(c(=O)n1C2)COC(=O)[C@]3(O)CC [IRINOTECAN]
Mus musculus [3]
  Antitumor activity: 1.16 g
Mus musculus [4]
  Antitumor activity: 1.24 g
Mus musculus [5]
  Antitumor activity: 1.31 g
Mus musculus [6]
  Antitumor activity: 49.5%
Mus musculus [7]
  Survival time: 17.5 days
Mus musculus [8]
  Survival time: 14.5 days
Mus musculus [9]
  Survival time: 14.7 days
Mus musculus [10]
  Inhibition rate: 52.7%
Mus musculus [11]
  Inhibition rate: 46.6%
Mus musculus [12]
  T/C: 228%
Mus musculus [13]
  T/C: 172% and 129%
Mus musculus [14]
  T/C: 189%
Mus musculus [15]
  Survival time: 15.7 days

## COc1cccc2c1C(=O)c1c(O)c3c(c(O)c1C2=O)C[C@@](O)(C(=O)CO)C[C@@H]3O[C@H]1C[C@H](N)[C@H](O)[C@H](C)O1 [DOXORUBICIN]
Mus musculus [16]
  Activity: 20 days
Mus musculus [17]
  T/C: 261% and 102%
Mus musculus [18]
  Activity: 9.8 days

## CCc1c2c(nc3ccc(N)cc13)-c1cc3c(c(=O)n1C2)COC(=O)[C@]3([O-])CC.[Na+]
Rattus norvegicus [19]
  AUC inf: 1.71 µg/h/mL
[20]
  Cmax: 10500 ng/mL
[21]
  MRT inf: 1.09 h
[22]
  Tmax: 2 min
Mus musculus [3]
  Antitumor activity: 0.88 g
Mus musculus [4]
  Antitumor activity: 0.93 g
Mus musculus [5]
  Antitumor activity: 0.88 g
Mus musculus [10]
  Inhibition rate: 69.3%
Mus musculus [23]
  Inhibition rate: 62.3%
Mus musculus [11]
  Inhibition rate: 64%
[24]
  half-life: 2.26 h

## CCc1c2c(nc3ccc(N)cc13)-c1cc3c(c(=O)n1C2)COC(=O)[C@]3(O)CC [listing 2 of 2 here]
[20]
  Cmax: 10500 ng/mL
[21]
  MRT inf: 1.09 h
[22]
  Tmax: 2 min
[25]
  half-life: 2.25 h
[26]
  AUC inf: 2.08 µg/h/mL
